The values below come from paper PMC3447108 (Bioconjugate chemistry, 2012).

Read-outs that look alike come from different tables or passages of the source.

Data set [1] concerns RGC-5 cells. The data set can be described thus: NMDA / glutamate excitotoxicity model. As to conditions: native and SS-differentiated; up to 5 mM, up to 48 hrs; data not shown. The data set is classed as cell-based, mouse.
Data set [2] has as its system RGC-5 cells. The data set can be described thus: Induction of apoptosis and probe activation by cytotoxic agents. The data set is classed as cell-based, mouse.
The subject of data set [3] is RGC-5 cells. Put plainly: Staurosporine differentiation and morphology of RGC-5 cells. The data set is classed as cell-based, mouse.
Another data set has as its target T1, caspase 3 (Homo sapiens, UniProt P42574).
T1 sequence (P42574 29-175 limits assumed): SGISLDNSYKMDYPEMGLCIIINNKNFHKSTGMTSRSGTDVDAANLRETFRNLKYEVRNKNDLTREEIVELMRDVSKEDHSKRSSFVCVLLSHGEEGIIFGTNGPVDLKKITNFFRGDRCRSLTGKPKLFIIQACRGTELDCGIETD
T1 sequence (P42574 176-277 limits assumed): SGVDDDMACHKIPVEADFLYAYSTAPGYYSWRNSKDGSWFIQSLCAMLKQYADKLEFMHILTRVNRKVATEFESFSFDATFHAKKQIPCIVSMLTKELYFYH
Put plainly: Caspase 3 probe cleavage. As to conditions: HEPES buffer pH 7.4, 10 mM DTT, 37°C, 640/680 nm. In kind it is biochemical. Summed up:
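Human recombinant caspase 3 (E. coli-expressed; 50 U, 1.4 × 10−6 mg) is pre-equilibrated for 10 min at 37°C in the stated buffer with 0.1% CHAPS, 10% glycerol and 1 mM EDTA. Quenched test compound (2 µM solution) is added, and fluorescence is read continuously for 30 min at 37°C. Signals are background-subtracted and normalized to enzyme mass. Initial 0–5 min rates come from linear fits; Km and kcat come from nonlinear regression of cleavage rates.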

Data set [4] deals with RGC-5 cells. The data set can be described thus: Non-target activation in healthy cells, LysoTracker co-localization. The data set is classed as cell-based, mouse.
Data set [5] has as its system RGC-5 cells. In kind it is cell-based, mouse. The settings on record: FITC-annexin V; compared to 3 with Alexa Fluor 647-annexin V; data not shown. Summed up: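 RGC-5 cells are grown in phenol-free DMEM with 10% FBS at 37°C and 5% CO2. They are given 5 µM staurosporine in growth medium for 3 h, then co-incubated for 30 min with up to 10 µM quenched test compound plus FITC-annexin V. Propidium iodide (500 nM) is added for 5 min. Cells are rinsed three times in phenol-free medium and imaged by fluorescence microscopy.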

Data set [6] deals with retinal ganglion cell apoptosis. The settings on record: directly applied into the vitreous humor; models of RGC degeneration; ref [6],[10]; cited from earlier work.
For data set [7] the following is noted: in vivo; cited from earlier work.
Setting [8] is: Figures 5–7, S9, S10 (ionomycin), Figure 6 (SS), doxorubicin data not shown.

As to `CN[C@H](CC(=O)O)C(=O)O` [NMDA], the loss in viability entry in the data set with RGC-5 cells [1] is recorded as “no loss in viability”.
Turning to `C[C@H](CCC(=O)O)C[C@H](C)C[C@H](C)C(=O)/C=C(\O)[C@H](C)C[C@H](C)C/C=C/[C@@H](C)[C@@H](O)[C@@H](C)[C@@H](O)C[C@@H]1CC[C@@](C)([C@H]2CC[C@@](C)([C@@H](C)O)O2)O1` [ionomycin], the “apoptosis and probe activation upon treatment” value in the data set with RGC-5 cells [2] (setting [8]) is reported as “readily observed”.
Turning to `COc1cccc2c1C(=O)c1c(O)c3c(c(O)c1C2=O)C[C@@](O)(C(=O)CO)C[C@@H]3O[C@H]1C[C@H](N)[C@H](O)[C@H](C)O1` [doxorubicin], the “apoptosis and probe activation upon treatment” value in the data set on RGC-5 cells [2] is reported as “readily observed”.
Turning to `CN[C@@H]1C[C@H]2O[C@@](C)([C@@H]1OC)n1c3ccccc3c3c4c(c5c6ccccc6n2c5c31)C(=O)NC4` [SS, staurosporine], the “time to differentiation morphology” value in the data set on RGC-5 cells [3] (0.5 µM SS, 37°C, bright field microscopy) is no more than 1 hour. Besides, in the data set on RGC-5 cells [3] (SS, room temperature), the “time to completion of morphological changes” value is listed as “approximately 2 hours”. In addition, the “toxic concentration (blebbing and disruption of neurite morphology)” value in the data set on RGC-5 cells [3] (concentrations exceeding the value) is recorded as “exceeding 2 µM”. In addition, in the data set with RGC-5 cells [2] (setting [8]), the “apoptosis and probe activation upon treatment” value is “readily observed”.
With “(kkkrkv) linked to a cleavage sequence consisting of L amino acids (KDEVDAPC) [compound 1]”, the kcat/Km with caspase 3 is given as 435 (FU min^−1 µM^−1)/nM. In the data set with RGC-5 cells [4] (2 hr exposure, fluorescence microscopy), the “probe signal in healthy cells” value is “no significant probe signal”. For the same molecule, the “Pearson’s coefficient, LysoTracker compartments and activated probe” value was 0.612 with RGC-5 cells [4] (SS-differentiated RGC-5 cells, 3 hrs) and 0.566 in the data set with RGC-5 cells [4] (native RGC-5 cells, 3 hrs). Moreover, the “punctate probe signal in LysoTracker-labeled compartments” value in the data set with RGC-5 cells [4] (healthy native and SS-differentiated RGC-5 cells, 3 hrs) is on record as “delayed appearance of punctate signal”. Further, the “coincidence of probe activation with annexin V binding” value with RGC-5 cells [5] is on record as “Identical results”. In data set [6], the “detection of RGC apoptosis in vivo” value is on record as “detect RGC apoptosis in models of RGC degeneration in vivo”. Besides, the systemic toxicity result in data set [7] is “without the systemic toxicity of the HIV-1 Tat sequence”.
